Results from ChEMBL document CHEMBL1125032, “Structure-activity relationship of antiestrogens. Effect of the side chain and its position on the activity of 2,3-diaryl-2H-1-benzopyrans” (J Med Chem, 1990).

What was measured:
[1] = target: Estrogen receptor beta (Rattus norvegicus) (UniProt Q62986); assay: Mean percent inhibition of Estrogen receptor beta in rat; set-up: concentration or dose not given beside the values; conditions: concentration not given here
Summary of the method: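 Immature female rats were dosed subcutaneously with 10 µg/rat for three days together with 0.3 µg E2 at a separate site. Uterine weight was read 24 h after the last dose. Inhibition of E2-stimulated uterine growth was calculated from the mean uterine weights of the vehicle-alone, E2-alone and compound-plus-E2 groups.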

[2] = target: Anti-estrogen binding site (AEBS) (Homo sapiens) (UniProt Q15125+Q9UBM7); assay: Relative binding affinity against Antiestrogen binding site(AEBS); type: functional; conditions: Rattus norvegicus
Summary of the method: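 Rat liver microsomal fraction was first incubated 2 h at 4 °C with 2 µM diethylstilbestrol to saturate ER sites. It was then incubated 18 h at 4 °C with competitor (1×10⁻⁹ to 3×10⁻⁶ M) and ³H-tamoxifen (1×10⁻⁹ M) in 35% DMF–TEA buffer. Charcoal-dextran was added for 15 min at 4 °C, the tubes were centrifuged at 1000g, and the supernatant was counted.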

[3] = target: T1, Estrogen receptor (Rattus norvegicus) (UniProt P06211+Q62986); assay: Estrogenic activity as mean uterine weight in rats on 10 ug dose; type: functional
Summary of the method: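 Immature female Charles Foster rats (21–23 days old, 25–40 g) received 10 µg/rat subcutaneously, suspended in 0.1 mL propylene glycol–0.9% saline (1:1, v/v), daily for three days. Controls received vehicle alone. Uterine wet weight was taken at autopsy 24 h after the final dose and given as mean ± SD in mg from 6–9 animals.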

[4] = target: T1, Estrogen receptor (Rattus norvegicus); assay: Antiestrogenic activity in presence of unlabeled estradiol as mean uterine weight in rats after 0.3 ug dose; type: functional
Summary of the method: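 Immature female Charles Foster rats (21–23 days old, 25–40 g) were given 10 µg/rat of compound subcutaneously in 0.1 mL propylene glycol–0.9% saline (1:1, v/v) on three consecutive days. They were co-injected with 0.3 µg E2 at a different site. Controls got E2 plus vehicle. Uteri were weighed 24 h after the last injection. Values are mean ± SD, 6–9 animals.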

[5] = target: T1, Estrogen receptor (Rattus norvegicus); assay: Relative binding affinity against estrogen receptor(ER); type: protein assay
Summary of the method: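 Uterine cytosol came from immature rats primed with 0.1 µg E2 24 h before sacrifice. It was incubated 18–20 h at 4 °C, in triplicate, with competitor (10⁻⁴–10⁻⁹ M) and ³H-E2 (5×10⁻⁹ M) in TEA buffer, pH 7.4, containing 7% DMF. Free ligand was removed with charcoal-dextran (20 min), and bound radioactivity was measured by scintillation counting.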

Sequence of Estrogen receptor beta (Rattus norvegicus) (Q62986 whole entry): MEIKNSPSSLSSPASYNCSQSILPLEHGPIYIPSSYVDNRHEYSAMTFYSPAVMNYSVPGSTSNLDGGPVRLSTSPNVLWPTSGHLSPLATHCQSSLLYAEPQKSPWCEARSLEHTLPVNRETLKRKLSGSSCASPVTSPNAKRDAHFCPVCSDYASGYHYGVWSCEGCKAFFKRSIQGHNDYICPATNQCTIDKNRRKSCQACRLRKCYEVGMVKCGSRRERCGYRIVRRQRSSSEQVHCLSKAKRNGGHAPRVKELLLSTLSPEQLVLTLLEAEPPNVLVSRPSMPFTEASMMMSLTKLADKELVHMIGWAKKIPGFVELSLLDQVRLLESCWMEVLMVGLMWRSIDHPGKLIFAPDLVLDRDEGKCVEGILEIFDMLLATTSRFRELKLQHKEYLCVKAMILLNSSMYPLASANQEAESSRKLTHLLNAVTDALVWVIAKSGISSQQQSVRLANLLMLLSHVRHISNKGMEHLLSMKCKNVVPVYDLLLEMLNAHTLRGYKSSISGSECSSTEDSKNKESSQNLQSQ

Structure (SMILES)	inhibition [1] [%]	relative binding affinity (RBA) [2]	Mean weight [3] [mg]	Mean weight [4] [mg]	relative binding affinity (RBA) [5]
CN(C)CCOc1ccc(C2Oc3ccccc3C=C2c2ccccc2)cc1 (configuration not stated)	30	98	33.9	36.5	0.11
C1=C(c2ccccc2)C(c2ccc(OCCN3CCCCCC3)cc2)Oc2ccccc21 (configuration not stated)	61	153	19.3	23.1	0.24
C1=C(c2ccccc2)C(c2ccc(OCCN3CCCCC3)cc2)Oc2ccccc21 (configuration not stated)	75	225	–	–	0.3
OCC(O)COc1ccc(C2Oc3ccccc3C=C2c2ccccc2)cc1 (configuration not stated)	–	–	20.7	38.8	–
CCCCNCC(O)COc1ccc(C2Oc3ccccc3C=C2c2ccccc2)cc1 (configuration not stated)	0	–	8.7	45.9	–

Second part, the compound after the results:

inhibition [1] [%]	relative binding affinity (RBA) [2]	Mean weight [3] [mg]	Mean weight [4] [mg]	relative binding affinity (RBA) [5]	Structure (SMILES)
0	–	17.4	42.2	< 0.001	C1=C(c2ccccc2)C(c2cccc(OCCN3CCCCC3)c2)Oc2ccccc21 (configuration not stated)
0	–	12.6	45.5	0.05	Oc1ccc(C2Oc3ccccc3C=C2c2ccccc2)cc1 (configuration not stated)
0	51	34.5	40.6	2.1	CCC1=C(c2ccccc2)C(c2ccc(OCCN3CCCC3)cc2)Oc2cc(OC)ccc21 (configuration not stated)
0	–	11.1	43.1	< 0.001	C1=C(c2ccccc2)C(c2ccccc2OCCN2CCCCC2)Oc2ccccc21 (configuration not stated)
56	150	27.2	27	9.9	CC1=C(c2ccccc2)C(c2ccc(OCCN3CCCC3)cc2)Oc2ccccc21 (configuration not stated)
56	134	–	26.6	0.5	C1=C(c2ccccc2)C(c2ccc(OCCN3CCCC3)cc2)Oc2ccccc21 (configuration not stated)
48	66	–	–	0.4	COc1ccc2c(c1)OC(c1ccc(OCCN3CCCC3)cc1)C(c1ccccc1)=C2 (configuration not stated)
